# ChEMBL document CHEMBL1149790, “Synthesis of some novel thiourea derivatives obtained from 5-[(4-aminophenoxy)methyl]-4-alkyl/aryl-2,4-dihydro-3H-1,2,4-triazole-3-thiones and evaluation as antiviral/anti-HIV and anti-tuberculosis agents” (Eur J Med Chem, 2008)
# Columns and labels:
# [1] = test system: Vesicular stomatitis virus; test: Antiviral activity against in Vesicular stomatitis virus in human E6SM cells assessed as reduction of virus-induced cytopathogenicity; assay type: functional
# Method in brief: (§1)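 Confluent cell monolayers (E6SM, HEL, HeLa or Vero, per line) inoculated with 100 CCID50 virus; 1 h adsorption, residual virus removed, then incubated with compound at 400, 200, 100 … µg/ml. Cytopathicity scored once complete in untreated virus controls; MIC = concentration inhibiting virus-induced cytopathicity.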
# Human alphaherpesvirus 2 [2] = test: Antiviral activity against HSV2 G in human E6SM cells assessed as reduction of virus-induced cytopathogenicity; assay type: functional; details: Human alphaherpesvirus 2, G; method in brief: as §1
# [3] = test system: Mammalian orthoreovirus 1; test: Antiviral activity against Reo virus 1 in african green monkey Vero cells assessed as reduction of virus-induced cytopathogenicity; assay type: functional; method in brief: as §1
# [4] = test system: Human immunodeficiency virus 1; test: Antiviral activity against HIV1 3B in human MT4 cells assessed as protection against virus-induced cytopathogenicity by MTT assay; assay type: functional, organism-based; set-up: Activity: concentration or dose not given beside the values; details: for IC50: Human immunodeficiency virus 1, 3B, MT4
# Method in brief: (§2)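 MT-4 cells at 6 × 10⁵ cells/ml infected with HIV-1 IIIB or HIV-2 ROD at 100–300 CCID50; compounds in serial five-fold dilutions, triplicate mock- and virus-infected wells. MTT viability read at 540 and 690 nm after 5 days, median OD of three wells; EC50 = 50% protection from viral cytopathic effect.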
# [5] = Cytotoxicity against human HEL cells assessed as reduction of cell growth; assay type: cell-based
# Method in brief: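 HEL cells; CC50 = compound concentration reducing cell growth by 50%.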
# Sindbis virus = test: Antiviral activity against Sindbis virus in african green monkey Vero cells assessed as reduction of virus-induced cytopathogenicity; assay type: functional; method in brief: as §1
# Coxsackievirus B4 [6] = test: Antiviral activity against Coxsackie virus B4 in human HeLa cells assessed as inhibition of virus-induced cytopathogenicity; assay type: functional; details: Enterovirus B; method in brief: as §1
# Human respirovirus 3 = test: Antiviral activity against Parainfluenza 3 virus in african green monkey Vero cells assessed as reduction of virus-induced cytopathogenicity; assay type: functional; method in brief: as §1
# [7] = Cytotoxicity against human MT4 cells by MTT assay; assay type: cell-based
# Method in brief: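 Mock-infected MT-4 cells (6 × 10⁵ cells/ml) with serial five-fold compound dilutions in triplicate; MTT reduction read at 540 and 690 nm after 5 days, median OD of three wells; CC50 = concentration reducing OD540 of mock-infected control by 50%.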
# [8] = test system: Human immunodeficiency virus 2; test: Antiviral activity against HIV2 ROD in human MT4 cells assessed as protection against virus-induced cytopathogenicity by MTT assay; assay type: functional, organism-based; set-up: Activity: concentration or dose not given beside the values; details: for IC50: Human immunodeficiency virus 2, ROD, MT4; method in brief: as §2
# [9] = test system: Respiratory syncytial virus; test: Antiviral activity against respiratory syncytial virus in human HeLa cells assessed as inhibition of virus-induced cytopathogenicity; assay type: functional; method in brief: as §1
# [10] = Cytotoxicity against human HeLa cells; assay type: cell-based
# Method in brief: (§3)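 Uninfected cell cultures exposed to test compounds alongside antiviral assays; minimum cytotoxic concentration (MCC) = concentration causing a microscopically detectable alteration of cell morphology.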
# Human alphaherpesvirus 1 [11] = test: Antiviral activity against HSV1 KOS in human HEL cells assessed as reduction of virus-induced cytopathogenicity; assay type: functional; details: Human alphaherpesvirus 1, KOS; method in brief: as §1
# Human betaherpesvirus 5 [12] = test: Antiviral activity against human cytomegalovirus Davis infected HEL cells assessed as reduction in virus plaque formation; assay type: functional, organism-based; details: Human betaherpesvirus 5, Davis
# Human alphaherpesvirus 1 [13] = test: Antiviral activity against thymidine kinase deficient and acyclovir resistant HSV1 KOS in human HEL cells assessed as reduction of virus-induced cytopathogenicity; assay type: functional; details: Human alphaherpesvirus 1, KOS; method in brief: as §1
# Vero = test: Cytotoxicity against african green monkey Vero cells; assay type: cell-based; details: chlorocebus sabaeus; method in brief: as §3
# Human alphaherpesvirus 3 [14] = test: Antiviral activity against TK- VZV 07/1 infected HEL cells assessed as reduction in virus plaque formation; assay type: functional, organism-based; details: Human alphaherpesvirus 3, 07/1, HEL
# Human alphaherpesvirus 3 [15] = test: Antiviral activity against TK+ VZV OKA infected HEL cells assessed as reduction in virus plaque formation; assay type: functional, organism-based; details: Human alphaherpesvirus 3, OKA
# Human alphaherpesvirus 1 [16] = test: Antiviral activity against HSV1 KOS in human E6SM cells assessed as reduction of virus-induced cytopathogenicity; assay type: functional; details: Human alphaherpesvirus 1, KOS; method in brief: as §1
# Human alphaherpesvirus 1 [17] = test: Antiviral activity against thymidine kinase deficient and acyclovir resistant HSV1 KOS in human E6SM cells assessed as reduction of virus-induced cytopathogenicity; assay type: functional; details: Human alphaherpesvirus 1, KOS; method in brief: as §1
# Human betaherpesvirus 5 [18] = test: Antiviral activity against human cytomegalovirus AD169 infected HEL cells assessed as reduction in virus plaque formation; assay type: functional, organism-based; details: Human betaherpesvirus 5, AD169, HEL
# Coxsackievirus B4 [19] = test: Antiviral activity against Coxsackie virus B4 in african green monkey Vero cells assessed as reduction of virus-induced cytopathogenicity; assay type: functional; details: Enterovirus B; method in brief: as §1
# Punta Toro virus = test: Antiviral activity against Punta Toro virus in african green monkey Vero cells assessed as reduction of virus-induced cytopathogenicity; assay type: functional; method in brief: as §1
# [20] = test system: Vesicular stomatitis virus; test: Antiviral activity against in Vesicular stomatitis virus in human HEL cells assessed as reduction of virus-induced cytopathogenicity; assay type: functional; method in brief: as §1
# [21] = test system: Vesicular stomatitis virus; test: Antiviral activity against vesicular stomatitis virus in human HeLa cells assessed as inhibition of virus-induced cytopathogenicity; assay type: functional; method in brief: as §1
# [22] = Cytotoxicity against human HEL cells assessed as alteration of cell morphology; assay type: cell-based; method in brief: as §3
# [23] = Cytotoxicity against human E6SM cells; assay type: cell-based; details: E6SM cells; method in brief: as §3
# Human alphaherpesvirus 2 [24] = test: Antiviral activity against HSV2 G in human HEL cells assessed as reduction of virus-induced cytopathogenicity; assay type: functional; details: Human alphaherpesvirus 2, G; method in brief: as §1
smiles,measurement,setting,value
Cn1c(COc2ccc(N)cc2)n[nH]c1=S,MIC,[1],> 400 µg/mL
same,MIC,Human alphaherpesvirus 2 [2],80 µg/mL
same,MIC,[3],> 3.2 µg/mL
same,Activity,[4],2.5%
same,IC50,[4],> 125 µg/mL
same,CC50,[5],> 50 µg/mL
same,MIC,Sindbis virus,> 3.2 µg/mL
same,MIC,Coxsackievirus B4 [6],> 400 µg/mL
same,MIC,Human respirovirus 3,> 3.2 µg/mL
same,CC50,[7],≥ 119 µg/mL
same,Activity,[8],4%
same,IC50,[8],> 125 µg/mL
same,MIC,[9],> 400 µg/mL
same,MCC,[10],> 400 µg/mL
same,MIC,Human alphaherpesvirus 1 [11],400 µg/mL
same,EC50,Human betaherpesvirus 5 [12],> 100 µg/mL
same,MIC,Human alphaherpesvirus 1 [13],80 µg/mL
same,Activity,Vero,16 µg/mL
same,EC50,Human alphaherpesvirus 3 [14],> 100 µg/mL
same,EC50,Human alphaherpesvirus 3 [15],> 100 µg/mL
same,MIC,Human alphaherpesvirus 1 [16],400 µg/mL
same,MIC,Human alphaherpesvirus 1 [17],80 µg/mL
same,EC50,Human betaherpesvirus 5 [18],> 100 µg/mL
same,MIC,Coxsackievirus B4 [19],> 3.2 µg/mL
same,MIC,Punta Toro virus,> 3.2 µg/mL
same,MIC,[20],> 400 µg/mL
same,MIC,[21],> 400 µg/mL
same,MCC,[22],> 400 µg/mL
same,MCC,[23],> 400 µg/mL
same,MIC,Human alphaherpesvirus 2 [24],80 µg/mL
C=CCNC(=S)Nc1ccc(OCc2n[nH]c(=S)n2C)cc1,MIC,[1],> 400 µg/mL
same,MIC,Human alphaherpesvirus 2 [2],240 µg/mL
same,MIC,[3],> 80 µg/mL
same,Activity,[4],1.5%
same,IC50,[4],> 107 µg/mL
same,CC50,[5],> 50 µg/mL
same,MIC,Sindbis virus,> 80 µg/mL
same,MIC,Coxsackievirus B4 [6],> 80 µg/mL
same,MIC,Human respirovirus 3,> 80 µg/mL
same,CC50,[7],≥ 107 µg/mL
same,Activity,[8],3%
same,IC50,[8],> 114 µg/mL
same,MIC,[9],> 80 µg/mL
same,MCC,[10],400 µg/mL
same,MIC,Human alphaherpesvirus 1 [11],> 400 µg/mL
same,EC50,Human betaherpesvirus 5 [12],> 100 µg/mL
same,MIC,Human alphaherpesvirus 1 [13],240 µg/mL
same,Activity,Vero,400 µg/mL
same,EC50,Human alphaherpesvirus 3 [14],> 100 µg/mL
same,EC50,Human alphaherpesvirus 3 [15],> 100 µg/mL
same,MIC,Human alphaherpesvirus 1 [16],> 400 µg/mL
same,MIC,Human alphaherpesvirus 1 [17],240 µg/mL
same,EC50,Human betaherpesvirus 5 [18],> 100 µg/mL
same,MIC,Coxsackievirus B4 [19],48 µg/mL
same,MIC,Punta Toro virus,> 80 µg/mL
same,MIC,[20],> 400 µg/mL
same,MIC,[21],> 80 µg/mL
same,MCC,[22],> 400 µg/mL
same,MCC,[23],> 400 µg/mL
same,MIC,Human alphaherpesvirus 2 [24],240 µg/mL
CCNC(=S)Nc1ccc(OCc2n[nH]c(=S)n2-c2ccccc2)cc1,MIC,[1],> 400 µg/mL
same,MIC,Human alphaherpesvirus 2 [2],> 400 µg/mL
same,MIC,[3],> 80 µg/mL
same,Activity,[4],1%
same,IC50,[4],> 15 µg/mL
same,CC50,[5],> 50 µg/mL
same,MIC,Sindbis virus,> 80 µg/mL
same,MIC,Coxsackievirus B4 [6],> 80 µg/mL
same,MIC,Human respirovirus 3,> 80 µg/mL
same,CC50,[7],22 µg/mL
same,Activity,[8],11%
same,IC50,[8],> 19.4 µg/mL
same,MIC,[9],> 80 µg/mL
same,MCC,[10],400 µg/mL
same,MIC,Human alphaherpesvirus 1 [11],> 400 µg/mL
same,EC50,Human betaherpesvirus 5 [12],> 100 µg/mL
same,MIC,Human alphaherpesvirus 1 [13],> 400 µg/mL
same,Activity,Vero,400 µg/mL
same,EC50,Human alphaherpesvirus 3 [14],> 100 µg/mL
same,EC50,Human alphaherpesvirus 3 [15],> 100 µg/mL
same,MIC,Human alphaherpesvirus 1 [16],> 400 µg/mL
same,MIC,Human alphaherpesvirus 1 [17],> 400 µg/mL
same,EC50,Human betaherpesvirus 5 [18],> 100 µg/mL
same,MIC,Coxsackievirus B4 [19],80 µg/mL
same,MIC,Punta Toro virus,> 80 µg/mL
same,MIC,[20],> 400 µg/mL
same,MIC,[21],> 80 µg/mL
same,MCC,[22],> 400 µg/mL
same,MCC,[23],> 400 µg/mL
same,MIC,Human alphaherpesvirus 2 [24],> 400 µg/mL
C=CCn1c(COc2ccc(NC(=S)NC)cc2)n[nH]c1=S,MIC,[1],> 400 µg/mL
same,MIC,Human alphaherpesvirus 2 [2],> 400 µg/mL
same,MIC,[3],> 80 µg/mL
same,Activity,[4],1%
same,IC50,[4],> 101 µg/mL
same,CC50,[5],> 50 µg/mL
same,MIC,Sindbis virus,> 80 µg/mL
same,MIC,Coxsackievirus B4 [6],> 80 µg/mL
same,MIC,Human respirovirus 3,> 80 µg/mL
same,CC50,[7],108 µg/mL
same,Activity,[8],3.5%
same,IC50,[8],> 110 µg/mL
same,MIC,[9],> 80 µg/mL
same,MCC,[10],400 µg/mL
same,MIC,Human alphaherpesvirus 1 [11],> 400 µg/mL
same,EC50,Human betaherpesvirus 5 [12],> 100 µg/mL
same,MIC,Human alphaherpesvirus 1 [13],> 400 µg/mL
same,Activity,Vero,400 µg/mL
same,EC50,Human alphaherpesvirus 3 [14],> 100 µg/mL
same,EC50,Human alphaherpesvirus 3 [15],> 100 µg/mL
same,MIC,Human alphaherpesvirus 1 [16],> 400 µg/mL
same,MIC,Human alphaherpesvirus 1 [17],> 400 µg/mL
same,EC50,Human betaherpesvirus 5 [18],> 100 µg/mL
same,MIC,Coxsackievirus B4 [19],> 80 µg/mL
same,MIC,Punta Toro virus,> 80 µg/mL
same,MIC,[20],> 400 µg/mL
same,MIC,[21],> 80 µg/mL
same,MCC,[22],> 400 µg/mL
same,MCC,[23],> 400 µg/mL
same,MIC,Human alphaherpesvirus 2 [24],> 400 µg/mL
CNC(=S)Nc1ccc(OCc2n[nH]c(=S)n2-c2ccccc2)cc1,MIC,[1],> 400 µg/mL
same,MIC,Human alphaherpesvirus 2 [2],> 400 µg/mL
same,MIC,[3],> 80 µg/mL
same,Activity,[4],0.5%
same,IC50,[4],> 83.5 µg/mL
same,CC50,[5],> 50 µg/mL
same,MIC,Sindbis virus,> 80 µg/mL
same,MIC,Coxsackievirus B4 [6],> 80 µg/mL
same,MIC,Human respirovirus 3,> 80 µg/mL
same,CC50,[7],≥ 83.5 µg/mL
same,Activity,[8],2%
same,IC50,[8],> 113 µg/mL
same,MIC,[9],> 80 µg/mL
same,MCC,[10],400 µg/mL
same,MIC,Human alphaherpesvirus 1 [11],> 400 µg/mL
same,EC50,Human betaherpesvirus 5 [12],> 100 µg/mL
same,MIC,Human alphaherpesvirus 1 [13],> 400 µg/mL
same,Activity,Vero,400 µg/mL
same,EC50,Human alphaherpesvirus 3 [14],> 100 µg/mL
same,EC50,Human alphaherpesvirus 3 [15],> 100 µg/mL
same,MIC,Human alphaherpesvirus 1 [16],> 400 µg/mL
same,MIC,Human alphaherpesvirus 1 [17],> 400 µg/mL
same,EC50,Human betaherpesvirus 5 [18],> 100 µg/mL
same,MIC,Coxsackievirus B4 [19],> 80 µg/mL
same,MIC,Punta Toro virus,> 80 µg/mL
same,MIC,[20],> 400 µg/mL
same,MIC,[21],> 80 µg/mL
same,MCC,[22],> 400 µg/mL
same,MCC,[23],> 400 µg/mL
same,MIC,Human alphaherpesvirus 2 [24],> 400 µg/mL
